Common to all, as to format: functional
For experiment [1], the species on record is Cavia porcellus. In words: Average skin reaction in guinea pig sensitized to alpha-methylene-gamma-butyrolactone. In outline: (§1)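 Female guinea pigs (albino Hartley and Himalayan spotted Füllingsdorf), 300–500 g, sensitized by Klečak's method. The hapten was emulsified in Freund's complete adjuvant and injected intradermally into the shaved nuchal region on alternate days, five injections in all. Skin reactions at elicitation were scored up to 3 (erythema plus swelling well beyond the test area) and 4 (necrosis or ulceration). Irritation thresholds were first set on untreated animals by the same elicitation procedure.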

Experiment [2] is filed under the species Cavia porcellus. In words: Average skin reaction in guinea pig sensitized to the sesquiterpene alantolactone. In outline:
as §1

The species entered for experiment [3] is Cavia porcellus. Nature of the experiment: Average skin reaction in guinea pig sensitized to the sesquiterpene isoalantolactone. In outline: as §1
The species entered for experiment [4] is Cavia porcellus. Nature of the experiment: Number of guinea pigs sensitized to alpha-methylene-gamma-butyrolactone (out of 10 guinea pigs). Also: test concentration or dose not given here. In outline: as §1
The species entered for experiment [5] is Cavia porcellus. Nature of the experiment: Number guinea pigs sensitized to the sesquiterpene alantolactone (out of 7 guinea pigs). Also: test concentration or dose not given here. In outline:
as §1

For experiment [6], the species on record is Cavia porcellus. In words: Number of guinea pigs sensitized to the sesquiterpene isoalantolactone (out of 8 guinea pigs). Also: test concentration or dose not given here. In outline:
as §1

`C=C1CC2(OC1=O)C1CCC(C1)C2(C)C` (centres undefined): the values for the Average skin reaction in the experiment listed under Cavia porcellus [1], in the experiment filed under Cavia porcellus [2] and in the experiment listed under Cavia porcellus [3] were 0, 0.7 and 1.1, respectively. The figures for the No. of sensitive in the experiment listed under Cavia porcellus [4], in the experiment listed under Cavia porcellus [5] and in the experiment filed under Cavia porcellus [6] were 0, 7 and 8, respectively.

As to `C=C1CC(CC)(CC)OC1=O`, the Average skin reaction was 0 in the experiment filed under Cavia porcellus [1], 0.4 in the experiment filed under Cavia porcellus [2] and 0.7 in the experiment filed under Cavia porcellus [3]. Further, the No. of sensitive stood at 0 in the experiment filed under Cavia porcellus [4], 5 in the experiment filed under Cavia porcellus [5] and 8 in the experiment filed under Cavia porcellus [6].

On to `C=C1CC2(CC3CC4(CC(=C)C(=O)O4)CC3C2)OC1=O` (centres undefined), for which the figures for the Average skin reaction in the experiment listed under Cavia porcellus [1], in the experiment listed under Cavia porcellus [2] and in the experiment listed under Cavia porcellus [3] were 0, 0.2 and 0.2, respectively. In addition, the values for the No. of sensitive in the experiment filed under Cavia porcellus [4], in the experiment listed under Cavia porcellus [5] and in the experiment listed under Cavia porcellus [6] were 1, 2 and 3, respectively.

For the molecule `C=C1CC(C)(CC(C)(C)C)OC1=O` (centres undefined), the Average skin reaction in the experiment filed under Cavia porcellus [1] was 0.1; in the experiment listed under Cavia porcellus [2], 0.6; in the experiment listed under Cavia porcellus [3], 0.8. The No. of sensitive in the experiment listed under Cavia porcellus [4] is 2; in the experiment listed under Cavia porcellus [5], 6; in the experiment listed under Cavia porcellus [6] it was 7.

On to `C=C1CC(C)(CC)OC1=O` (centres undefined), for which the figures for the Average skin reaction in the experiment listed under Cavia porcellus [1], in the experiment listed under Cavia porcellus [2] and in the experiment filed under Cavia porcellus [3] were 0, 0.4 and 0.4, respectively. In addition, the No. of sensitive was 0 in the experiment filed under Cavia porcellus [4], 5 in the experiment listed under Cavia porcellus [5] and 6 in the experiment filed under Cavia porcellus [6].

Consider `C=C1CC2(OC1=O)C(C)CCCC2C` (centres undefined), for which the Average skin reaction in the experiment listed under Cavia porcellus [1] is 0; in the experiment filed under Cavia porcellus [2], 1; in the experiment filed under Cavia porcellus [3], 1.7. Moreover, the No. of sensitive was determined as 0 in the experiment listed under Cavia porcellus [4], 7 in the experiment listed under Cavia porcellus [5] and 8 in the experiment filed under Cavia porcellus [6].

As for `C=C1CC2(CCCC2)OC1=O`, the figures for the Average skin reaction in the experiment listed under Cavia porcellus [1], in the experiment listed under Cavia porcellus [2] and in the experiment listed under Cavia porcellus [3] were 0, 0.2 and 0.1, respectively. In addition, the No. of sensitive turned out to be 0 in the experiment filed under Cavia porcellus [4], 2 in the experiment listed under Cavia porcellus [5] and 1 in the experiment filed under Cavia porcellus [6].

In the case of `C=C1CC(C)(C)OC1=O`, the Average skin reaction in the experiment filed under Cavia porcellus [1] amounted to 0.5; in the experiment filed under Cavia porcellus [2] it was 0; in the experiment filed under Cavia porcellus [3], 0. The No. of sensitive came to 6 in the experiment filed under Cavia porcellus [4], 0 in the experiment filed under Cavia porcellus [5] and 0 in the experiment filed under Cavia porcellus [6].

For `C=C1CC(C)OC1=O` (centres undefined), the Average skin reaction in the experiment listed under Cavia porcellus [1] is 0.6; in the experiment filed under Cavia porcellus [2], 0; in the experiment filed under Cavia porcellus [3], 0. Further, the No. of sensitive came to 7 in the experiment filed under Cavia porcellus [4], 0 in the experiment listed under Cavia porcellus [5] and 0 in the experiment filed under Cavia porcellus [6].

With `C=C1CC(C(C)(C)C)OC1=O` (centres undefined), the Average skin reaction in the experiment filed under Cavia porcellus [1] was 0.1; in the experiment listed under Cavia porcellus [2], 0.3; in the experiment listed under Cavia porcellus [3], 0.5. The No. of sensitive in the experiment filed under Cavia porcellus [4] is 1; in the experiment listed under Cavia porcellus [5], 3; in the experiment filed under Cavia porcellus [6], 5.

Consider `C=C1CC2(CCCCCCCCC2)OC1=O`, for which the Average skin reaction was 0 in the experiment listed under Cavia porcellus [1], 1.1 in the experiment listed under Cavia porcellus [2] and 0.9 in the experiment listed under Cavia porcellus [3]. Besides, the figures for the No. of sensitive in the experiment filed under Cavia porcellus [4], in the experiment filed under Cavia porcellus [5] and in the experiment filed under Cavia porcellus [6] were 0, 7 and 7, respectively.

For `C=C1CC2(CC[C@@]3(C)C(CC[C@H]4[C@@H]5CC[C@H](C(C)CCCC(C)C)[C@@]5(C)CC[C@@H]43)C2)OC1=O` (some centres undefined), the results for the Average skin reaction in the experiment filed under Cavia porcellus [1], in the experiment listed under Cavia porcellus [2] and in the experiment listed under Cavia porcellus [3] were 0, 0.1 and 0, respectively. Besides, the No. of sensitive was determined as 0 in the experiment listed under Cavia porcellus [4], 1 in the experiment filed under Cavia porcellus [5] and 0 in the experiment filed under Cavia porcellus [6].

For `C=C1C(=O)O[C@@H]2C[C@@]3(C)CCCC(=C)[C@@H]3C[C@H]12` [ISOALANTOLACTONE], the Average skin reaction in the experiment filed under Cavia porcellus [1] came to 0; in the experiment listed under Cavia porcellus [2] it was 1.4; in the experiment filed under Cavia porcellus [3], 1.4. In addition, the No. of sensitive stood at 0 in the experiment filed under Cavia porcellus [4], 7 in the experiment listed under Cavia porcellus [5] and 8 in the experiment listed under Cavia porcellus [6].

Regarding `C=C1CCOC1=O` [TULIPALINE A], the Average skin reaction is on record as 1.9 in the experiment filed under Cavia porcellus [1] and 0.1 in the experiment filed under Cavia porcellus [2]. For the same molecule, the values for the No. of sensitive in the experiment listed under Cavia porcellus [4] and in the experiment listed under Cavia porcellus [5] were 10 and 1, respectively.

Take `C=C1CC2(CCC3(CC2)CC(=C)C(=O)O3)OC1=O` (centres undefined): the results for the Average skin reaction in the experiment listed under Cavia porcellus [1], in the experiment filed under Cavia porcellus [2] and in the experiment listed under Cavia porcellus [3] were 0, 0 and 0.1, respectively. The No. of sensitive in the experiment filed under Cavia porcellus [4] amounted to 0; in the experiment listed under Cavia porcellus [5], 0; in the experiment listed under Cavia porcellus [6], 1.

`C=C1CC2(CCCC3CCCCC32)OC1=O` (centres undefined): the figures for the Average skin reaction in the experiment filed under Cavia porcellus [1], in the experiment listed under Cavia porcellus [2] and in the experiment listed under Cavia porcellus [3] were 0, 1.4 and 1.4, respectively. The No. of sensitive in the experiment listed under Cavia porcellus [4] is 0; in the experiment listed under Cavia porcellus [5], 7; in the experiment listed under Cavia porcellus [6] it was 8.

Turning to `C=C1C(=O)OC(c2ccccc2)(c2ccccc2)C1C(=O)OCC` (centres undefined), the Average skin reaction in the experiment filed under Cavia porcellus [1] worked out at 0; in the experiment filed under Cavia porcellus [2], 0.1; in the experiment filed under Cavia porcellus [3] it was 0. Moreover, the No. of sensitive in the experiment filed under Cavia porcellus [4] turned out to be 0; in the experiment listed under Cavia porcellus [5], 1; in the experiment filed under Cavia porcellus [6], 0.

On to `C=C1CC2(CCCCCC2)OC1=O`, for which the Average skin reaction in the experiment filed under Cavia porcellus [1] was found to be 0.1; in the experiment filed under Cavia porcellus [2] it was 1.1; in the experiment listed under Cavia porcellus [3], 1.2. For the same molecule, the No. of sensitive in the experiment listed under Cavia porcellus [4] was found to be 2; in the experiment filed under Cavia porcellus [5] it was 7; in the experiment filed under Cavia porcellus [6], 8.

Take `C=C1C(=O)OC2C3CCC(C3)C12` (centres undefined): the Average skin reaction amounted to 0.1 in the experiment filed under Cavia porcellus [1], 0.9 in the experiment filed under Cavia porcellus [2] and 1 in the experiment listed under Cavia porcellus [3]. Besides, the No. of sensitive came out at 2 in the experiment filed under Cavia porcellus [4], 7 in the experiment listed under Cavia porcellus [5] and 8 in the experiment filed under Cavia porcellus [6].

Consider `C=C1C(=O)OC2CC3(C)CCCC(C)C3=CC12` (centres undefined), for which the figures for the Average skin reaction in the experiment listed under Cavia porcellus [1], in the experiment listed under Cavia porcellus [2] and in the experiment filed under Cavia porcellus [3] were 0, 3 and 2.1, respectively. Further, the No. of sensitive came to 0 in the experiment listed under Cavia porcellus [4], 7 in the experiment filed under Cavia porcellus [5] and 8 in the experiment filed under Cavia porcellus [6].

In the case of `C=C1CC2(OC1=O)C1CC3CC(C1)CC2C3` (centres undefined), the Average skin reaction in the experiment listed under Cavia porcellus [1] came out at 0.1; in the experiment listed under Cavia porcellus [2], 0.8; in the experiment filed under Cavia porcellus [3], 0.8. Also, the No. of sensitive turned out to be 2 in the experiment listed under Cavia porcellus [4], 6 in the experiment listed under Cavia porcellus [5] and 8 in the experiment filed under Cavia porcellus [6].

As to `C=C1C(=O)OC2CC3(C)CCCC(=O)C3CC12` (centres undefined), the Average skin reaction in the experiment listed under Cavia porcellus [2] and in the experiment listed under Cavia porcellus [3] was 0.9 each time. For the same molecule, the No. of sensitive in the experiment filed under Cavia porcellus [5] came to 7; in the experiment listed under Cavia porcellus [6], 8.

Turning to `C=C1CC(CC)OC1=O` (centres undefined), in the experiment listed under Cavia porcellus [1], the Average skin reaction came to 0. For the same molecule, the No. of sensitive in the experiment filed under Cavia porcellus [4] is 0.

Turning to `C=C1C(=O)OC2CC3(C)CCCC4(CO4)C3CC12` (centres undefined), the Average skin reaction in the experiment filed under Cavia porcellus [2] was 0.7; in the experiment listed under Cavia porcellus [3], 1. Also, the No. of sensitive is 7 in the experiment listed under Cavia porcellus [5] and 8 in the experiment listed under Cavia porcellus [6].

Source of the values: ChEMBL document CHEMBL1121508, “Synthesis of alpha-methylene-gamma-butyrolactones: a structure-activity relationship study of their allergenic power” (1980).
